Assay results published in ChEMBL document CHEMBL3351868, “Structure-affinity relationships and pharmacological characterization of new alkyl-resorcinol cannabinoid receptor ligands: Identification of a dual cannabinoid receptor/TRPA1 channel agonist” (Bioorg Med Chem, 2014).

Columns and labels:
Cannabinoid receptor 1 [1] = biological target: T1, Cannabinoid receptor 1 (Homo sapiens, UniProt P21554); assay: Displacement of [3H]CP-55,940 from human recombinant CB1 receptor expressed in HEK293 cell membranes
Homo sapiens [2] = organism: Homo sapiens; assay: Selectivity index, ratio of Ki for human recombinant CB1 receptor to Ki for human recombinant CB2 receptor
Homo sapiens [3] = organism: Homo sapiens; assay: Selectivity index, ratio of Ki for human recombinant CB2 receptor to Ki for human recombinant CB1 receptor
Cannabinoid receptor 2 [4] = biological target: T2, Cannabinoid receptor 2 (Homo sapiens, UniProt P34972); assay: Displacement of [3H]CP-55,940 from human recombinant CB2 receptor expressed in HEK293 cell membranes
[5] = Cytotoxicity against mouse NIH/3T3 cells after 24 hrs by neutral red assay; format: cell-based; details: NIH3T3, 24 h
How it was run: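 NIH3T3 mouse fibroblasts in DMEM with 10% FCS were seeded and after 24 h exposed to compound in DMSO (5-200 µM, six replicates) for 24 h. Viability measured by neutral red uptake (3 h dye incubation, then acetic acid/ethanol extraction). IC50 derived.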

COS-7 [6] = assay: Inhibition of MGL in African green monkey COS7 cells cytosolic fraction assessed as reduction in 2-arachidonoyl-[3H]-glycerol hydrolysis at 50 uM by scintillation counting method; format: cell-based; details: Chlorocebus aethiops
[7] = Inhibition of MGL in African green monkey COS7 cells cytosolic fraction assessed as reduction in 2-arachidonoyl-[3H]-glycerol hydrolysis by scintillation counting method; format: cell-based, Chlorocebus aethiops; details: cos-7
Cannabinoid receptor 2 [8] = biological target: T2, Cannabinoid receptor 2; assay: Agonist activity at human recombinant CB2 receptor expressed in CHO cell membranes assessed as stimulation of [35S]GTPgammaS binding relative to basal level; format: functional
How it was run: (§1)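 Membranes from CHO cells stably expressing human CB1 or CB2, 50 µg protein per well, in Tris buffer with 100 mM NaCl, 5 mM MgCl2, 1 mM DTT, 1 mM EDTA, 0.1% BSA, pH 7.4. Incubated 60 min at 30°C with 0.1 nM [35S]GTPγS, 30 µM GDP and compound in DMSO. Nonspecific binding defined with 30 µM GTPγS. Filtration and scintillation counting. Percent change relative to DMSO control, n=6. EC50/Emax from sigmoidal fit.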

Cannabinoid receptor 1 [9] = biological target: T1, Cannabinoid receptor 1; assay: Agonist activity at human recombinant CB1 receptor expressed in CHO cell membranes assessed as stimulation of [35S]GTPgammaS binding relative to basal level; format: functional; how it was run: as §1
COS-7 [10] = assay: Inhibition of MGL in African green monkey COS7 cells cytosolic fraction assessed as reduction in 2-arachidonoyl-[3H]-glycerol hydrolysis at 1 uM by scintillation counting method; format: cell-based; details: Chlorocebus aethiops

T2 sequence (P34972 whole entry): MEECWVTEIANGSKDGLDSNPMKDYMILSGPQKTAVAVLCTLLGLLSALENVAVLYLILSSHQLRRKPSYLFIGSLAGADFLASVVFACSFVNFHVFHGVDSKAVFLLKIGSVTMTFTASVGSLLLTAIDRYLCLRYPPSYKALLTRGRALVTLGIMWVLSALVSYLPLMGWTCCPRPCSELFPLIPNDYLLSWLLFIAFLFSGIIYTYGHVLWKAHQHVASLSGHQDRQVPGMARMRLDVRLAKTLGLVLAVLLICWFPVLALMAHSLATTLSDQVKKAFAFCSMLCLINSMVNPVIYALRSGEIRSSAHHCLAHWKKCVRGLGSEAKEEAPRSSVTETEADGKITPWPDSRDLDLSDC
T1 sequence (P21554 whole entry): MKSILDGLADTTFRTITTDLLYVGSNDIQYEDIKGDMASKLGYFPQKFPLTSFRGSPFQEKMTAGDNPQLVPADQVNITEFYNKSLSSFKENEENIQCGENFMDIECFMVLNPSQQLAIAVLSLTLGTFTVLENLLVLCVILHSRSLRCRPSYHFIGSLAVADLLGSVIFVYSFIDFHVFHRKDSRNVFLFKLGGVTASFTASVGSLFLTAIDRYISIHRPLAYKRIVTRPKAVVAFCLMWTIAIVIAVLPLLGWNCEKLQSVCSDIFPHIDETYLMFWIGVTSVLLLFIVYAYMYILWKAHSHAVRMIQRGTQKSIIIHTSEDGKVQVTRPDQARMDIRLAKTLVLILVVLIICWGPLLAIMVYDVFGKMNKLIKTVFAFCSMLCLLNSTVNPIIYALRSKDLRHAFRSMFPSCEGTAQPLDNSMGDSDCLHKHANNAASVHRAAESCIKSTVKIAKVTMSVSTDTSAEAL

With CCCCCc1cc(O)cc(OCCCCCCCCCCC(=O)N[C@H](C)CO)c1 the Ki (Cannabinoid receptor 1 [1]) was 264 nM, the Ratio Ki (Homo sapiens [2]) was 2.72 and the Ratio Ki (Homo sapiens [3]) was 0.37. For the same compound, the Ki (Cannabinoid receptor 2 [4]) was 97.2 nM.
Compound CCCCCc1cc(O)cc(OCCCCCCCCCCCCNC2CC2)c1 has a Ki (Cannabinoid receptor 1 [1]) of 830 nM, a Ratio Ki (Homo sapiens [2]) of less than 0.08 and a Ratio Ki (Homo sapiens [3]) greater than 12.1. For the same compound, the Ki (Cannabinoid receptor 2 [4]) was greater than 10000 nM.
CCCCCCC(C)(C)c1cc(O)cc(OCCCCCCCC(=O)N[C@H](C)CO)c1 showed an IC50 [5] of 69000 nM, a Ki (Cannabinoid receptor 1 [1]) of 17.2 nM and a Ratio Ki (Homo sapiens [2]) of 0.34. For the same compound, the Ratio Ki (Homo sapiens [3]) was 2.92 and the Ki (Cannabinoid receptor 2 [4]) was 50.2 nM.
Work on CCCCCCC(C)(C)c1cc(O)cc(OCCCCCCCCCN2C(=O)c3ccccc3C2=O)c1 yielded an Imax (COS-7 [6]) of 18.8% and an IC50 [7] greater than 50000 nM.
CCCCCc1cc(O)cc(OCCCCCCCC(=O)N[C@H](C)CO)c1 gave a Ki (Cannabinoid receptor 1 [1]) of 12.8 nM, a Ratio Ki (Homo sapiens [2]) of 0.11 and a Ratio Ki (Homo sapiens [3]) of 9.32. For the same compound, the Ki (Cannabinoid receptor 2 [4]) was 119 nM.
With C=CCNCCCCCCCCCCCOc1cc(O)cc(CCCCC)c1 the Ki (Cannabinoid receptor 1 [1]) was 1140 nM, the Ratio Ki (Homo sapiens [2]) was 0.62 and the Ratio Ki (Homo sapiens [3]) was 1.62. For the same compound, the Ki (Cannabinoid receptor 2 [4]) was 1850 nM.
CCCCCc1cc(O)cc(OCCCCCCCCCN2C(=O)c3ccccc3C2=O)c1 showed an Imax (COS-7 [6]) of 16.8% and an IC50 [7] greater than 50000 nM.
CCCCCc1cc(O)cc(OCCCCCCCCCCCNC(=O)C2CC2)c1 gave a Ki (Cannabinoid receptor 1 [1]) of 2770 nM, a Ratio Ki (Homo sapiens [2]) of 6.02 and a Ratio Ki (Homo sapiens [3]) of 0.17. The Ki (Cannabinoid receptor 2 [4]) was 460 nM.
With CCCCCCC(C)(C)c1ccc([C@@H]2C[C@H](O)CC[C@H]2CCCO)c(O)c1 the Emax (Cannabinoid receptor 2 [8]) was 66.5% and the Emax (Cannabinoid receptor 1 [9]) was 72.1%.
For CCCCCCc1ccc(O)cc1OCCCCCCCCCCCNC(=O)C1CC1, the Ki (Cannabinoid receptor 1 [1]) was 900 nM, the Ratio Ki (Homo sapiens [2]) was 3.6 and the Ratio Ki (Homo sapiens [3]) was 0.28. For the same compound, the Ki (Cannabinoid receptor 2 [4]) was 250 nM.
CCCCCc1cc(O)cc(OCCCCCCCCCCC(=O)NCc2ccccc2)c1 showed a Ki (Cannabinoid receptor 1 [1]) greater than 10000 nM, a Ratio Ki (Homo sapiens [2]) greater than 49.5 and a Ratio Ki (Homo sapiens [3]) of less than 0.02. For the same compound, the Ki (Cannabinoid receptor 2 [4]) was 202 nM.
For CCCCCCc1ccc(O)cc1OCCCCCCCCCCCN1C(=O)c2ccccc2C1=O, the Imax (COS-7 [6]) was 16.3% and the IC50 [7] was greater than 50000 nM.
For CCCCCc1cc(O)cc(OCCCCCCCCCN[C@H](C)CO)c1, the Ki (Cannabinoid receptor 1 [1]) was 1060 nM, the Ratio Ki (Homo sapiens [2]) was 0.7 and the Ratio Ki (Homo sapiens [3]) was 1.43. For the same compound, the Ki (Cannabinoid receptor 2 [4]) was 1520 nM.
Work on CCCCCCC(C)(C)c1cc(O)cc(OCCCCCCCCCCC(=O)NC23CC4CC(CC(C4)C2)C3)c1 yielded a Ki (Cannabinoid receptor 1 [1]) greater than 10000 nM and a Ki (Cannabinoid receptor 2 [4]) greater than 10000 nM.
CCCCCCCCCCC[C@@H](C[C@@H]1OC(=O)[C@H]1CCCCCC)OC(=O)CNC=O showed an Imax (COS-7 [10]) of 60%.
Work on CCCCCCC(C)(C)c1cc(O)cc(OCCCCCCCCCCC(=O)NC(CO)CO)c1 yielded a Ki (Cannabinoid receptor 1 [1]) of 1890 nM, a Ratio Ki (Homo sapiens [2]) of 8.22 and a Ratio Ki (Homo sapiens [3]) of 0.12. It also gave a Ki (Cannabinoid receptor 2 [4]) of 230 nM.
In the case of CCCCCc1cc(O)cc(OCCCCCCCCCCCN2C(=O)c3ccccc3C2=O)c1, the Imax (COS-7 [6]) is reported as 15.9% and the IC50 [7] is reported as greater than 50000 nM.
With CCCCCc1cc(O)cc(OCCCCCCCCCCCNCc2ccccc2)c1 the Ki (Cannabinoid receptor 1 [1]) was 1240 nM, the Ratio Ki (Homo sapiens [2]) was 1.49 and the Ratio Ki (Homo sapiens [3]) was 0.67. It also gave a Ki (Cannabinoid receptor 2 [4]) of 830 nM.
Work on CCCCCCC(C)(C)c1cc(O)cc(OCCCCCCCCCCC(=O)N[C@H](C)CO)c1 yielded a Ki (Cannabinoid receptor 1 [1]) of 132 nM, a Ratio Ki (Homo sapiens [2]) of 6.24 and a Ratio Ki (Homo sapiens [3]) of 0.16. It also gave a Ki (Cannabinoid receptor 2 [4]) of 21.2 nM.
